The values that follow come from ChEMBL document CHEMBL1148937, “Anti-inflammatory phloroglucinols and terpenoids from Garcinia subelliptica” (J Nat Prod, 2004).

pIC50: −log10 of the molar value.

In assay [1] the test system is N9. The experiment in a line: Antiinflammatory activity against mouse N9 cells assessed as inhibition of LPS/IFN-gamma-induced nitrite accumulation after 24 hrs. As to conditions: N9, 24 h.
For assay [2], the system named is RAW264.7. The experiment in a line: Antiinflammatory activity against mouse RAW264.7 cells assessed as inhibition of LPS-induced nitrite accumulation after 24 hrs. As to conditions: RAW264.7, 24 h. The class given is functional, cell-based. The procedure, abridged: (§1)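 RAW 264.7 macrophage-like cells stimulated with LPS (1 µg/mL) for 24 h. Nitrite accumulated in the medium was measured by Griess reaction as an index of NO production. IC50 in µM; % inhibition is reported when 50% inhibition was not reached at the top concentration. Means ± SEM, n = 3-5.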

The next assay relates to Neutrophil. The experiment in a line: Induction of fMLP/CB-stimulated superoxide anion generation in rat neutrophil. The class given is functional, cell-based. The procedure, abridged:
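Rat neutrophils stimulated with fMLP (0.3 µM) plus cytochalasin B (5 µg/mL). Superoxide anion generation measured across a concentration range of test agent.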

The subject of assay [3] is Mast cell. The experiment in a line: Inhibition of compound 48/80-stimulated beta-glucuronidase release in rat peritoneal mast cell. The class given is functional, cell-based.
Assay [4] concerns RAW264.7. Description: Antiinflammatory activity against mouse RAW264.7 cells assessed as inhibition of LPS-induced TNFalpha production at 30 uM. The class given is functional. The procedure, abridged: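 TNF-α production in the culture medium of LPS-stimulated RAW 264.7 cells, with test agent at 30 µM. Expressed as % inhibition.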
Assay [5] deals with Mast cell. Description: Inhibition of compound 48/80-stimulated histamine release in rat mast cell. Type of assay: functional, cell-based.
Assay [6] has as its system N9. The experiment in a line: Antiinflammatory activity against mouse N9 cells assessed as inhibition of LPS/IFN-gamma-induced nitrite accumulation at >30 uM after 24 hrs. The class given is functional. The procedure, abridged:
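N9 microglial cells stimulated with LPS (10 ng/mL) plus IFN-γ (10 U/mL) for 24 h. NO production measured as nitrite accumulation in the medium by Griess reaction. IC50 in µM; where 50% inhibition was not reached at the highest concentration, % inhibition is given. Means ± SEM, n = 3-5.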

For assay [7], the system named is Mast cell. The experiment in a line: Inhibition of compound 48/80-stimulated histamine release in rat mast cell at >30 uM. Type of assay: functional.
Assay [8] deals with Mast cell. Description: Inhibition of compound 48/80-stimulated beta-glucuronidase release in rat mast cell at >30 uM. The class given is functional.
For assay [9], the system named is RAW264.7. Description: Antiinflammatory activity against mouse RAW264.7 cells assessed as inhibition of LPS-induced nitrite accumulation at >30 uM after 24 hrs. The class given is functional. Summed up:
as §1

The term pIC50 denotes −log10 of the IC50, conventionally taken in molar units. As for `CC(=N)NCc1cccc(CN)c1` [1400W], the results for the pIC50 in the assay on N9 [1] and in the assay with RAW264.7 [2] were 5.20 and 5.54, respectively.

For orientation: inhibition means the drop in the measured response relative to a control, in per cent. For `CC(C)=CC[C@H]1C[C@]2(C(=O)C(C)C)C(=O)[C@@](CC=C(C)C)(C(=O)C3=C2O[C@@H](C(C)(C)O)C3)C1(C)C` [GARCINIELLIPTONE L], the pIC50 in the assay with N9 [1] was 4.89; in the assay on Mast cell [3], 4.64; in the assay on RAW264.7 [2], 4.64; in the assay with Mast cell [5], less than 4.52. Also, the Activity result in the assay on Neutrophil is “Dose-dependent effect”. Besides, the inhibition at 30 µM in the assay on RAW264.7 [4] came to 32.1%.

On to `CC(C)=CC[C@H]1C[C@]2(C(=O)C(C)C)C(=O)[C@@](CC=C(C)C)(C(=O)C3=C2O[C@H](C(C)(C)O)C3)C1(C)C` [GARCINIELLIPTONE M], for which the pIC50 in the assay on N9 [1] is less than 4.52; in the assay with Mast cell [3], 4.87; in the assay with RAW264.7 [2], 4.82; with Mast cell [5], 4.72. Moreover, the Activity result in the assay on Neutrophil was “Dose-dependent effect”. The inhibition at 30 µM with RAW264.7 [4] was 36.9%.

As to `CC(C)=CC[C@H]1C[C@@H](CC=C(C)C)C(C)(C)[C@@H](C(=O)C(C)C)C1=O` [GARCINIELLIPTONE N], the “inhibition (INH)” value in the assay with N9 [6] is on record as 34.5%; in the assay on Mast cell [7] it was 13.7%; with Mast cell [8] it was 30.2%; in the assay with RAW264.7 [9] it was 5.7%. Also, the pIC50 with N9 [1], with Mast cell [3], in the assay with RAW264.7 [2] and with Mast cell [5] was less than 4.52 in each case.

Take `COC(=O)[C@]1(CC=C(C)C)C[C@@H](CC=C(C)C)C(C)(C)[C@@H](C(=O)C(C)C)C1=O` [GARCINIELLIPTONE O]: the “inhibition (INH)” value is given as 34.6% with N9 [6], 32.8% in the assay with Mast cell [7], 43.9% in the assay on Mast cell [8] and 22.1% in the assay on RAW264.7 [9]. Also, the pIC50 in the assay on N9 [1], with Mast cell [3], in the assay on RAW264.7 [2] and with Mast cell [5] was less than 4.52 throughout.

Regarding `CCN(CC)CCCC(C)Nc1c2ccc(Cl)cc2nc2ccc(OC)cc12` (configuration not stated) [QUINACRINE], the negative logarithm of the IC50 (pIC50) in the assay with Mast cell [3] was 4.86; in the assay with Mast cell [5], 4.63.
